Data on three compounds can be found in ChEMBL document CHEMBL2177067 (J Med Chem, 2012).

Data set [1] has as its system Staphylococcus aureus. The data set can be described thus: Ratio of MIC for Staphylococcus aureus ATCC 25923 in presence of reserpine to MIC for Staphylococcus aureus ATCC 25923 in absence of reserpine. Type of data set: functional.
The next data set has as its system HeLa. Description: Cytotoxicity against human HeLa cells by MTS assay. In kind it is cell-based. (Tetrazolium dyes change colour on reduction, which living cells bring about.)
Data set [2] is described as follows: Selectivity index, ratio of CC50 for human HeLa cells to MIC for Bacillus anthracis. In kind it is functional. In outline:
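Selectivity index is HeLa CC50 (MTS assay) divided by the bacterial MIC.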

Data set [3] relates to Staphylococcus aureus. The data set can be described thus: Antibacterial activity against Staphylococcus aureus ATCC 25923 by broth microdilution method in presence of reserpine. In kind it is functional. (Dilution methods test growth across graded concentrations, often in twofold steps.)
Data set [4] has as its system Staphylococcus aureus. The data set can be described thus: Antibacterial activity against Staphylococcus aureus ATCC 25923 by broth microdilution method. In kind it is functional.
Data set [5] deals with Bacillus anthracis. The data set can be described thus: Antibacterial activity against Bacillus anthracis by broth microdilution method. In kind it is functional.
The nature of data set [6]: Inhibition of Staphylococcus aureus ATCC 25923 replicative DnaB helicase-mediated ATP-dependent dissociation of Hel-5'FAM:Hel-3'BHQ by FRET assay. In outline: (§1)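 Unwinding was read by FRET as helicase-driven, ATP-dependent dissociation of annealed Hel-5′FAM and Hel-3′BHQ oligonucleotides, one fluorescent and the other quencher-labelled. The replicative helicases were prepared as described earlier.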

The next data set deals with T1, Replicative DNA helicase (Bacillus anthracis, UniProt A0A6L8Q2B7).
T1 sequence (A0A6L8Q2B7 whole entry): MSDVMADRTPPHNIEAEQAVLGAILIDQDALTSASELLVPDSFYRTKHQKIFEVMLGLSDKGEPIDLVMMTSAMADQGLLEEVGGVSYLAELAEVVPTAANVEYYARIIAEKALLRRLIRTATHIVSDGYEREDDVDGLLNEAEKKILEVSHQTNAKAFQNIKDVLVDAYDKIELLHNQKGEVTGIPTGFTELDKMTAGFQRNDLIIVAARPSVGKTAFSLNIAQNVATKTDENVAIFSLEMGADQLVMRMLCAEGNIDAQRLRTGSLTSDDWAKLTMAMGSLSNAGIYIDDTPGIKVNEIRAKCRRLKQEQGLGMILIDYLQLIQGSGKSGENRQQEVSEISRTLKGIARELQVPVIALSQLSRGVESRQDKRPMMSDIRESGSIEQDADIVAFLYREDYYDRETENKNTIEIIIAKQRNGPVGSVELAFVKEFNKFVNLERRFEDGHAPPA
Description: Inhibition of Bacillus anthracis Sterne 34F2 replicative DNA helicase-mediated ATP-dependent dissociation of Hel-5'FAM:Hel-3'BHQ by FRET assay. More on the design: species or system Bacillus anthracis str. Sterne. In outline:
as §1

Data set [7] is described as follows: Selectivity index, ratio of CC50 for human HeLa cells to MIC for Staphylococcus aureus ATCC 25923 in presence of reserpine. In kind it is functional.
Data set [8] relates to Staphylococcus aureus. Description: Antibacterial activity against methicillin-resistant Staphylococcus aureus 1094. In kind it is functional.
Data set [9] has as its system Staphylococcus aureus. Description: Antibacterial activity against methicillin-resistant Staphylococcus aureus 1234558336. Type of data set: functional.
For data set [10], the system named is Staphylococcus aureus. The data set can be described thus: Antibacterial activity against methicillin-resistant Staphylococcus aureus 1234549404. Type of data set: functional.
Data set [11] relates to Staphylococcus aureus. The data set can be described thus: Antibacterial activity against methicillin-resistant Staphylococcus aureus 1234547263. Type of data set: functional.
For data set [12], the system named is Staphylococcus aureus. Description: Antibacterial activity against methicillin-resistant Staphylococcus aureus 1234544081. In kind it is functional.
In data set [13] the test system is Staphylococcus aureus. Description: Antibacterial activity against methicillin-resistant Staphylococcus aureus 1234522733. Type of data set: functional.
For data set [14], the system named is Staphylococcus aureus. Description: Antibacterial activity against methicillin-resistant Staphylococcus aureus 1234543349. In kind it is functional.
Data set [15] concerns Staphylococcus aureus. Description: Antibacterial activity against Staphylococcus aureus ATCC 25923. In kind it is functional.
Data set [16] concerns Enterococcus faecium. The data set can be described thus: Antibacterial activity against vancomycin-resistant Enterococcus faecium 1644. Type of data set: functional.
In data set [17] the test system is Enterococcus faecium. The data set can be described thus: Antibacterial activity against vancomycin-resistant Enterococcus faecium B42762. Type of data set: functional.
In data set [18] the test system is Enterococcus faecium. The data set can be described thus: Antibacterial activity against Enterococcus faecium ATCC 19434. In kind it is functional.
Data set [19] deals with Enterococcus faecalis. The data set can be described thus: Antibacterial activity against vancomycin-resistant Enterococcus faecalis F118. Type of data set: functional.
Data set [20] deals with Enterococcus faecalis. Description: Antibacterial activity against vancomycin-resistant Enterococcus faecalis 700802. In kind it is functional.
Data set [21] deals with Enterococcus faecalis. The data set can be described thus: Antibacterial activity against vancomycin-resistant Enterococcus faecalis 51299. In kind it is functional.
Data set [22] relates to Enterococcus faecalis. Description: Antibacterial activity against vancomycin-resistant Enterococcus faecalis ATCC 51575. Type of data set: functional.
Data set [23] concerns Enterococcus faecalis. The data set can be described thus: Antibacterial activity against Enterococcus faecalis ATCC 29212. Type of data set: functional.
For another data set, the system named is Bacillus licheniformis. The data set can be described thus: Antibacterial activity against Bacillus licheniformis ATCC 14580. Type of data set: functional.
The test system of data set [24] is Bacillus anthracis. Description: Antibacterial activity against Bacillus anthracis Sterne. In kind it is functional.
The next data set has as its system Bacillus thuringiensis. Description: Antibacterial activity against Bacillus thuringiensis ATCC 10792. In kind it is functional.
For a further data set, the system named is Bacillus subtilis. Description: Antibacterial activity against Bacillus subtilis BD54. Type of data set: functional.
For data set [25], the system named is Staphylococcus aureus. The data set can be described thus: Inhibition of Staphylococcus aureus ATCC 25923 single-strand DNA stimulated ATPase activity of replicative DnaB helicase at 50 uM by FRET assay.
For data set [26], the system named is Staphylococcus aureus. The data set can be described thus: Antibacterial activity against Staphylococcus aureus ATCC 25923 assessed as re-growth at MIC after 24 hrs. In kind it is functional, organism-based. In outline:
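At set times up to 24 h, aliquots were diluted and spread on inhibitor-free LB agar to count viable CFU.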

The nature of data set [27]: Inhibition of Staphylococcus aureus ATCC 25923 replicative DnaB helicase using 0.1875 to 3 mM ATP as substrate assessed as DNA duplex strand-unwinding by FRET assay. In outline: (§2)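 S. aureus helicase FRET unwinding assay run with varied DNA duplex or ATP concentrations, in triplicate. RFU/min slopes were normalized to the uninhibited control, and IC50 came from four-parameter nonlinear fits.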

The nature of data set [28]: Inhibition of Staphylococcus aureus ATCC 25923 replicative DnaB helicase using 3.3 to 90 nM Hel-5'FAM:Hel-3'BHQ as substrate assessed as DNA duplex strand-unwinding by FRET assay. In outline: as §2

In brackets after ≈: the same amount, converted by molar mass. Activity calls are given as the source filed them. No cut-off for these calls is given here.

By CC50 is commonly meant the concentration giving 50% cytotoxicity. A lower CC50 goes with greater toxicity to the cells. One may read the MIC as the lowest concentration found to suppress growth. As usually defined, the IC50 is the midpoint of a concentration-inhibition curve. Consider `Cc1c(CCC(=O)O)c(=O)oc2c(C)c(OCc3ccc(-c4ccc(C(F)(F)F)cc4)cc3)ccc12`, for which the Ratio in the data set on Staphylococcus aureus [1] worked out at 8. In addition, the CC50 with HeLa is 20.3 µM. Moreover, the “Selectivity Index” value in [2] is over 25.4; in data set [7], 3.2. The minimal inhibitory concentration (MIC) was 6.3 µM in the data set on Staphylococcus aureus [3], 50 µM (≈ 24.8 µg/mL) against Staphylococcus aureus [4] and under 0.8 µM with Bacillus anthracis [5]. In addition, the figures for the half-maximal inhibitory concentration (IC50) (in data set [6]; at Replicative DNA helicase) were 3.3 µM and 6.1 µM, respectively.

The inhibition is how much of the control response was suppressed. Low values mean a response near the control, high ones a response far below the control. Turning to `Cc1c(CCC(=O)O)c(=O)oc2c(C)c(OCc3ccc(-c4ccc(Cl)cc4)cc3)ccc12`, the MIC was determined as 2.1 µg/mL (≈ 4.54 µM) against Staphylococcus aureus [8]; 1.04 µg/mL (≈ 2.25 µM) with Staphylococcus aureus [9]; 0.52 µg/mL (≈ 1.12 µM) against Staphylococcus aureus [10]; 0.65 µg/mL (≈ 1.4 µM) against Staphylococcus aureus [11]; 0.65 µg/mL (≈ 1.4 µM) in the data set with Staphylococcus aureus [12]; 0.78 µg/mL (≈ 1.68 µM) against Staphylococcus aureus [13]. In addition, the minimum inhibitory concentration (MIC) with Staphylococcus aureus [14] turned out to be 1.56 µg/mL (≈ 3.37 µM); with Staphylococcus aureus [15], 0.78 µg/mL (≈ 1.68 µM); in the data set with Enterococcus faecium [16], 10.4 µg/mL (≈ 22.5 µM); in the data set with Enterococcus faecium [17], 9.4 µg/mL (≈ 20.3 µM); against Enterococcus faecium [18] it was 12.5 µg/mL (≈ 27 µM); against Enterococcus faecalis [19], 3.6 µg/mL (≈ 7.78 µM). The minimal inhibitory concentration (MIC) in the data set on Enterococcus faecalis [20] amounted to 16.7 µg/mL (≈ 36.1 µM); in the data set with Enterococcus faecalis [21], 4.2 µg/mL (≈ 9.07 µM); in the data set with Enterococcus faecalis [22], 25 µg/mL (≈ 54 µM); against Enterococcus faecalis [23] it was 6.3 µg/mL (≈ 13.6 µM); in the data set on Bacillus licheniformis, 0.098 µg/mL (≈ 0.212 µM); with Bacillus anthracis [24] it was 0.17 µg/mL (≈ 0.367 µM). Besides, the MIC in the data set with Bacillus thuringiensis is 0.52 µg/mL (≈ 1.12 µM); in the data set with Bacillus subtilis, 3.1 µg/mL (≈ 6.7 µM); in the data set with Staphylococcus aureus [4] it was 1.25 µM (≈ 0.579 µg/mL); in the data set on Bacillus anthracis [5], 0.625 µM (≈ 0.289 µg/mL). For the same compound, the inhibition in the data set with Staphylococcus aureus [25] was 8%. Also, the CC50 in the data set on HeLa was 25 µM. For the same compound, the IC50 in [6] was 1 µM; against Replicative DNA helicase it was 1.5 µM.

Turning to `Cc1c(CCC(=O)O)c(=O)oc2c(C)c(OCc3ccc(-c4ccccc4)cc3)ccc12`, the MIC against Staphylococcus aureus [8] was 12.5 µg/mL (≈ 29.2 µM); in the data set with Staphylococcus aureus [9], 3.1 µg/mL (≈ 7.23 µM); against Staphylococcus aureus [10], 1.56 µg/mL (≈ 3.64 µM); in the data set with Staphylococcus aureus [11] it was 2.1 µg/mL (≈ 4.9 µM); with Staphylococcus aureus [12], 1.56 µg/mL (≈ 3.64 µM); in the data set with Staphylococcus aureus [13] it was 2.6 µg/mL (≈ 6.07 µM). Besides, the minimum inhibitory concentration (MIC) with Staphylococcus aureus [14] was 4.2 µg/mL (≈ 9.8 µM); in the data set with Staphylococcus aureus [15], 1.56 µg/mL (≈ 3.64 µM); against Enterococcus faecium [16] it was 2.1 µg/mL (≈ 4.9 µM); against Enterococcus faecium [17], 14.6 µg/mL (≈ 34.1 µM); in the data set with Enterococcus faecium [18] it was 2.6 µg/mL (≈ 6.07 µM); in the data set with Enterococcus faecalis [19], 16.7 µg/mL (≈ 39 µM). Moreover, the MIC was over 25 µg/mL in the data set with Enterococcus faecalis [20]; 18.8 µg/mL (≈ 43.9 µM) in the data set on Enterococcus faecalis [21]; over 25 µg/mL with Enterococcus faecalis [22]; 5.2 µg/mL (≈ 12.1 µM) with Enterococcus faecalis [23]; 0.39 µg/mL (≈ 0.91 µM) with Bacillus licheniformis; 0.52 µg/mL (≈ 1.21 µM) against Bacillus anthracis [24]. Further, the minimal inhibitory concentration (MIC) with Bacillus thuringiensis is 0.65 µg/mL (≈ 1.52 µM); against Staphylococcus aureus [4] it was 2.5 µM (≈ 1.07 µg/mL); in the data set with Bacillus anthracis [5] it was 1.25 µM (≈ 0.536 µg/mL). Besides, the outcome in the data set on Staphylococcus aureus [26] was Active. In the data set on Staphylococcus aureus [25], this compound returned an inhibition of 6%. The IC50 in data set [27] was found to be 1.5 µM; in [28] it was 1.8 µM; in [6], 2 µM; against Replicative DNA helicase, 3 µM. In the data set on HeLa, this compound gave a half-maximal cytotoxic concentration (CC50) of 82 µM.
